Results taken from PMC6108325 (Bioorganic & medicinal chemistry, 2014).
≈ marks a conversion by molar mass, not a printed value. Blank lines part the entries; values can stand above or below the compound they belong to.

Columns and labels:
S. aureus ATCC 29213 = test: In vitro susceptibility testing; assay type: cell-based, Staphylococcus aureus
MRSA PK = MRSA PK (Staphylococcus aureus, UniProt Q6GG09); test: MRSA PK enzyme inhibition assay; assay type: biochemical, methicillin-resistant Staphylococcus aureus; details: for fold more potent than 33c: MRSA PK inhibition relative to 33c; for fold decrease in activity compared to 10a: MRSA PK inhibition relative to 10a
Procedure, shortened: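 His-tagged recombinant MRSA pyruvate kinase construct, prepared as in earlier work. […] IC50 was calculated from a triplicate 15-point titration. Where no IC50 was obtained, % inhibition at the highest concentration tested was reported.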

S. aureus (ATCC29213) = test: MIC in absence and presence of efflux inhibitor verapamil; assay type: cell-based, Staphylococcus aureus
MRSA strain MW2 (USA400) = test: In vitro susceptibility testing; assay type: cell-based, methicillin-resistant Staphylococcus aureus; details: CAMHB
Wild-type S. aureus LAC = test: Bacterial killing assay, wild type; assay type: cell-based, Staphylococcus aureus; details: 1.6 μM, aerobic growth in BHI
[1] = system: S. aureus LAC Δpyk::Erm^R; test: Bacterial killing assay, PK-deficient mutant; assay type: cell-based, Staphylococcus aureus; details: 1.6 μM
[2] = Staphylococcus aureus, ATCC29213
[3] = Staphylococcus aureus, ATCC29213, absence of verapamil

- MIC (S. aureus ATCC 29213; [2]): 0.3 µg/mL (≈ 0.911 µM)
Compound: Fc1ccc2[nH]c(-c3cc4ccc(Br)cc4[nH]3)cc2c1 [10e, 6′-Bromo-5-fluoro-1H,1′H-2,2′-biindole]

- MIC (S. aureus ATCC 29213; [2]): > 64 µg/mL
Compound: Brc1ccc2[nH]c(-c3cc4cc(Br)ccc4[nH]3)cc2c1 [10i, 5,5′-Bibromo-1H,1′H-2,2′-biindole]

Compound: COc1cc(-c2cc3ccccc3[nH]2)ccc1-c1cc2ccc(Br)cc2[nH]1 [33e, 2-(4-(1H-Indol-2-yl)-2-methoxyphenyl)-6-bromo-1H-indole]
- fold more potent than 33c (MRSA PK): 2–3 fold

Compound: CN[C@H](CC(C)C)C(=O)N[C@H]1C(=O)N[C@@H](CC(N)=O)C(=O)N[C@H]2C(=O)N[C@H]3C(=O)N[C@H](C(=O)N[C@H](C(=O)O)c4cc(O)cc(O)c4-c4cc3ccc4O)[C@H](O)c3ccc(c(Cl)c3)Oc3cc2cc(c3O[C@@H]2O[C@H](CO)[C@@H](O)[C@H](O)[C@H]2O[C@H]2C[C@](C)(N)[C@H](O)[C@H](C)O2)Oc2ccc(cc2Cl)[C@H]1O [vancomycin, reference compound]
- MIC (S. aureus (ATCC29213); [2]): 2 µg/mL
- MIC (S. aureus (ATCC29213); presence of verapamil (200 mg/L)): 2 µg/mL
- MIC (MRSA strain MW2 (USA400)): 2 µg/mL (≈ 1.38 µM)

Compound: Brc1ccc2cc(-c3cc4ccccc4o3)[nH]c2c1 [22b, 2-(Benzofuran-2-yl)-6-bromo-1H-indole]
- fold decrease in activity compared to 10a (MRSA PK): 5–8 fold

Compound: 5′,6-Dibromo-1-methyl-1H,2′H-2,2′-biindole [12b]
- % inhibition at the highest concentration tested (MRSA PK; @ 10 μM): 25% @ 10 μM

Compound: 2-(4-(1H-Indol-2-yl)-3-nitrophenyl)-6-bromo-1H-indole [33d]
- fold more potent than 33c (MRSA PK): 2–3 fold
- % Inhibition of MRSA PK (MRSA PK; at 10 μM (Table 4)): 86.2%
- IC50 (MRSA PK; triplicate 15-point titration): 1.8 nM

- MIC (S. aureus (ATCC29213); [3]): 16 µg/mL
- MIC (S. aureus ATCC 29213; [2]): 16 µg/mL (≈ 41 µM)
Compound: Brc1ccc2cc(-c3cc4ccc(Br)cc4[nH]3)[nH]c2c1 [10b, 6,6′-Dibromo-1H,1′H-2,2′-biindole]

Compound: Brc1ccc2cc(-c3nc4ccccc4s3)[nH]c2c1 [22a, 2-(6-Bromo-1H-indol-2-yl)benzo[d]thiazole]
- fold decrease in activity compared to 10a (MRSA PK): 5–8 fold

Compound: Clc1ccc2[nH]c(-c3cc4ccc(Br)cc4[nH]3)cc2c1 [10d, 6′-Bromo-5-chloro-1H,1′H-2,2′-biindole]
- bactericidal effect (Wild-type S. aureus LAC): highly bactericidal
- bactericidal effect ([1]; TSB without glucose + 1% sodium pyruvate (TSB-G+P)): unable to kill
- bactericidal effect ([1]; aerobic growth in BHI): merely acted statically
- MIC (S. aureus ATCC 29213; [2]): 0.3 µg/mL (≈ 0.868 µM)

Compound: Brc1cc2cc(-c3cc4cc(Br)c(Br)cc4[nH]3)[nH]c2cc1Br [10l, 5,5′,6,6′-Tetrabromo-1H,1′H-2,2′-biindole]
- MIC (S. aureus (ATCC29213); [3]): > 64 µg/mL
- shift of MIC by verapamil (S. aureus (ATCC29213); absence vs presence of verapamil (200 mg/L)): at least fourfold
- MIC (S. aureus ATCC 29213; [2]): > 64 µg/mL
- MIC (S. aureus ATCC 29213; minimum concentration to give >98% inhibition of growth): > 64 µg/mL

- MIC (S. aureus ATCC 29213; [2]): 0.3 µg/mL (≈ 0.769 µM)
Compound: Brc1ccc2[nH]c(-c3cc4ccc(Br)cc4[nH]3)cc2c1 [10c, 5,6-Bibromo-1H,1′H-2,2′-biiindole]
